Screens from PubChem.
ABCG2 inh: human ABCG2 inhibition, ABCB1 as counter-screen; Q9UNQ0; IgMXP3 cells, JC-1 efflux, flow cytometry; inhibition, % at 6.6 µM; 190,000 tested, 0.1% active;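 active = inhibition above 80%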;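 note: 0% = DMSO and 100% = nicardipine control wells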
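Incubation: cells with compound and JC-1, 10 min at 25 °C, rotating, no wash / Test system: IgMXP3 (ABCG2) plus far-red-tagged CCRF-Adr (ABCB1) cells / Compound dosing: one concentration, 6.6 µM final / Also added: JC-1 fluorescent substrate / Evaluation: efflux inhibition in percent versus controls / Detection: flow cytometry, 530 nm JC-1 signal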
TNAP inh hiacc: inhibitors of human TNAP at high phosphate acceptor concentration; P05186; 200,000 tested, 0.03% active; purified TNAP, CDP-star luminescence, 1 M DEA; AID 1135; inhibition, % at 20 µM;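 active = over 50% inhibition of tissue-nonspecific alkaline phosphatase at 20 µM in the single-dose screen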;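 note: plate controls were DMSO wells for no effect and EDTA-quenched wells as full inhibition for full effect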
ABCB1 inh: inhibitors of human ABCB1 transporter, ABCG2 counter-screen. P08183. CCRF-Adr cells, JC-1 efflux, flow cytometry. inhibition, % at 6.6 µM. 190,000 tested, 0.067% active; in the data active = inhibition above about 40%;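 note: 0% = vehicle and 100% = reference inhibitor; higher value means more JC-1 retained so stronger ABCB1 efflux block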
PKD1 kinase inh: inhibitors of human PKD1 kinase; Q15139; PKD1 kinase fluorescence polarization assay; inhibition, % (concentration not given with the values); 200,000 tested, 0.056% active; in the data active = inhibition above about 50%
TNAP inh no acc: blocks human TNAP activity with no phosphate acceptor present; P05186; purified TNAP, CDP-star luminescence, 30 min; inhibition, % at 20 µM; 200,000 tested, 0.26% active; AID 1012;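 active = tissue-nonspecific alkaline phosphatase inhibition above about 50% at 20 µM in the single-dose screen, limit read from the data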;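 note: 0% = DMSO negative control and 100% = EDTA positive control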
TNAP act hiacc: activators of human TNAP at high phosphate acceptor concentration. P05186. activation factor at 20 µM. purified TNAP, CDP-star luminescence, 1 M DEA, 30 min; active compounds read high; 0 = EDTA background, 1 = DMSO-only activity. 200,000 tested, under 10 active;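 active = activation factor at least 2 at 20 µM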
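Measured by: Luminescent substrate turnover signal | Test system: Human TNAP | Input: TNAP 1/800 final | Dosing: 20 µM single point | Schedule: 30 min, room temperature | Controls: EDTA wells as negative control, DMSO wells as positive control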
* marks the source's active call; other numbers are inactive results; nt = no result given. Only some compounds are listed: those with a hit (about 0.48% of all), similar ones and a draw of the others.

SMILES | ABCG2 inh | TNAP inh hiacc | ABCB1 inh | PKD1 kinase inh | TNAP inh no acc | TNAP act hiacc
CN(CCc1ccccn1)C(=O)CCC1CCCN(C(=O)c2ccccn2)C1 (configuration not stated) | 0 | -2 | 0 | 1 | -2 | 1
O=C(Nc1cccc(F)c1)N1CCCC(CNS(=O)(=O)Cc2ccccc2)C1 (configuration not stated) | 5 | -5 | 1 | -3 | -8 | 1
O=C(O)CC1=C(Nc2ccccc2)C(=O)N(c2ccccc2)C1c1ccc(Br)cc1 (configuration not stated) | 0 | -9 | 0 | 7 | -6 | 1.1
CCCCNC(=S)Nc1cccc2cnccc12 | 0 | 1 | 0 | -4 | -11 | 1
Cc1cc(CN(C)Cc2c(C(=O)N3CCCCCCC3)nc3ccc(Cl)cn23)n[nH]1 | 0 | -7 | 0 | -7 | -8 | 1.1
Nc1nc(SCC(=O)N2CCc3ccccc32)[nH]c(=O)c1-c1ccccc1 | 1 | -9 | 0 | -5 | 66* | 1.1
COC(=O)c1cc(-c2ccc(Br)cc2)n[nH]1 | 2 | 0 | 0 | -2 | 79* | 1
CCN(CC(=O)Nc1cccc(C(C)=O)c1)S(=O)(=O)c1ccc(C)cc1 | 7 | -6 | 1 | 1 | -5 | 1.1
c1ccc(-c2cnn3c(-c4ccccc4)c(-c4ccccc4)nc3n2)cc1 | 172* | -2 | 43* | 40 | -36 | 1
COCc1ccc(CN2CCc3c([nH]c4ccccc34)C2CC(C)C)o1 (configuration not stated) | -3 | 3 | -1 | -3 | -8 | 1
CC(C)[C@H](NC(N)=O)C(=O)Nc1cccc(S(=O)(=O)N2CCOCC2)c1 | 0 | -7 | 0 | 0 | -9 | 1.1
COc1cc(/C=C2/C(=O)ON=C2c2ccccc2)ccc1O | -3 | 37 | -1 | -7 | 52* | 0.6
COc1ccc(NC(=O)Nc2c(SC)nsc2SC)cc1 | 0 | -3 | 0 | -7 | -11 | 1
Cc1oc(-c2ccccc2Cl)nc1CN1CCCN(C(=O)c2ccco2)CC1 | -2 | -8 | -1 | -4 | -13 | 1.1
CC(C)(C)c1ccc(C(=O)Nc2cccc([N+](=O)[O-])c2)cc1 | 116* | 4 | 11 | -11 | 1 | 1
CCOc1cc(C(c2c(C)[nH][nH]c2=O)c2c(C)[nH][nH]c2=O)ccc1OS(=O)(=O)c1ccc(C)cc1 | -1 | 52* | 0 | -2 | -13 | 0.5
COc1ccc(-c2cc(C(=O)O)[nH]n2)cc1OC | 2 | -3 | 1 | -4 | -2 | 1
OC(CNCCCCNCC(O)C(F)(F)F)C(F)(F)F (configuration not stated) | 0 | -3 | 0 | 4 | -1 | 1
CC(=O)N1CCC(=NNC(=O)CSc2cc(C)c(Br)cc2C)CC1 | 0 | 0 | 0 | 0 | -8 | 1
O=C(c1ccco1)N1CCN(Cc2cn[nH]c2-c2ccc(F)cc2F)CC1 | 2 | -6 | 0 | -3 | 78* | 1.1
Nc1cc(=O)[nH]c(SCc2csc(-c3ccccc3)n2)n1 | 2 | -3 | 0 | -5 | -17 | 1
O=C(Nc1ccnc(-c2ccncc2)n1)c1ccc(Cl)cc1 | 2 | -6 | 0 | -4 | -5 | 1.1
CCOC(=O)c1ccc(NC(=S)NCCc2ccc(F)cc2)cc1 | 11 | -4 | 2 | 0 | -5 | 1
Cc1cc(SCC(=O)N/N=C/c2ccc(O)c(O)c2)c(C)cc1Br | 0 | 12 | 0 | -4 | 50* | 0.9
O=c1c2ccccc2cnn1Cc1n[nH]c(=S)n1-c1cc(Cl)cc(Cl)c1 | 0 | 7 | 0 | -6 | 61* | 0.9
SMILES | ABCG2 inh | TNAP inh hiacc | ABCB1 inh | PKD1 kinase inh | TNAP inh no acc | TNAP act hiacc
Cc1nnc2c3cnn(-c4ccc(Cl)cc4)c3ncn12 | nt | -5 | nt | nt | 67* | 1.1
COc1ccc(-c2nc(SC(CC(=O)NCCO)c3cccs3)n[nH]2)cc1 (configuration not stated) | 0 | -4 | 0 | -3 | 71* | 1
Oc1ccc(/C=N/Nc2cc(N3CCOCC3)nc(N3CCOCC3)n2)cc1O | -2 | 9 | 0 | 19 | 67* | 0.9
COc1cc(OC)cc(-c2nc(N)n[nH]2)c1 | 1 | -10 | 0 | -3 | -14 | 1.1
CCCc1nn(-c2cc(Cl)ccc2OC)c2c1C(=O)CC(C)(C)C2 | 2 | -3 | 1 | -5 | -4 | 1
CCN1C(=O)/C(=C/C=C2/Sc3ccccc3N2CCO)SC1=S | -10 | 42 | -2 | -3 | 34 | 0.6
Cc1nonc1N1CCN(Cc2cn[nH]c2-c2ccc(F)cc2F)CC1 | 0 | 3 | 1 | -2 | 60* | 1
CCOC(=O)c1c(N2C(=O)CC(Sc3ccccc3C(=O)O)C2=O)sc2c1CCCC2 (configuration not stated) | -1 | 1 | 0 | 3 | 12 | 1
O=C1C2C3C=CC(C3)C2C(=O)N1c1n[nH]c(CCc2ccccc2)n1 (configuration not stated) | 5 | 2 | 0 | 1 | 68* | 1
CN1/C(=C\C=O)C(C)(C)c2ccccc21 | 4 | -7 | 1 | 6 | -14 | 1.1
Cc1oc(-c2cccs2)nc1CN1CCN(Cc2ccc(F)c(F)c2)C(CCO)C1 (configuration not stated) | 1 | -2 | 1 | -2 | -4 | 1
COc1ccc(NS(=O)(=O)c2ccc(C(=O)N3CCN(Cc4ccccc4)CC3)cc2)cc1 | 0 | 0 | 0 | 2 | -11 | 1
CN(C)c1ccc(/C=C/c2ccc3c4ccccc4ccc3[n+]2-c2ccccc2)cc1 | 0 | 69* | 0 | 1 | 74* | 0.3
COc1ccc(-[n+]2c(C)cc(/C=C3\Sc4ccccc4N3C)cc2C)cc1 | 6 | 19 | -1 | -12 | 9 | 0.8
CC1(C)CC(=O)C(CC(=O)Nc2cc(C(F)(F)F)ccc2Cl)C(=O)C1 | -1 | 35 | 0 | -4 | 52* | 0.6
CCNC(=O)CC1SC(=Nc2ccc(C)cc2)NC1=O (configuration not stated) | 1 | 0 | 1 | -5 | 23 | 1
Cc1[nH]c2ccccc2c1/C=N/NC(=O)c1cc(-c2cccs2)[nH]n1 | -5 | 13 | 1 | -10 | 81* | 0.9
O=C(N/N=C\c1cccnc1)c1cc(-c2ccc(Cl)s2)[nH]n1 | -1 | 22 | 0 | -3 | 84* | 0.8
COc1ccc(OC)c(/C=N/NC(=O)CC(=O)NCc2ccccc2)c1 | 3 | -5 | 0 | 10 | -8 | 1.1
CCCc1nn(C(=O)c2ccccc2)c2c1C(=O)CC(C)(C)C2 | 1 | -1 | 0 | -4 | 52* | 1
CC(C)NC(=O)c1sc2nc(-c3cccs3)cc(-c3cccs3)c2c1N | 1 | 0 | 3 | 7 | -11 | 1
CN1CCS/C1=C\C=C1/SC(=S)N(CC(=O)O)C1=O | 1 | 41 | 1 | -6 | 40 | 0.6
COC(=O)Cc1cc(=O)[nH]c(Nc2nc3ccccc3o2)n1 | 0 | -4 | 0 | -14 | 75* | 1
